Measured values taken from ChEMBL document CHEMBL3232930, “One-pot, four-component synthesis of novel cytotoxic agents 1-(5-aryl-1,3,4-oxadiazol-2-yl)-1-(1H-pyrrol-2-yl)methanamines” (Eur J Med Chem, 2014).

Assays:
MCF7 [1] = experiment: Cytotoxicity against human MCF7 cells assessed as reduction in cell viability after 24 hrs by MTT assay; type: functional, cell-based; settings: MCF7, 24 h
Summary of the method: (§1)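 15,000 exponential-phase cells per well were seeded and incubated 24 h, then exposed to a range of test concentrations. Medium alone served as the negative control and doxorubicin as the positive control. MTT (5 mg/mL stock) was added for a further 4 h, and the formazan was dissolved in DMSO. Percent inhibition versus control was calculated, and IC50 was taken from the dose–inhibition curve. Each experiment was run three times.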

A549 = experiment: Cytotoxicity against human A549 cells assessed as reduction in cell viability after 24 hrs by MTT assay; type: functional, cell-based; settings: A549, 24 h; summary of the method: as §1
HT-29 = experiment: Cytotoxicity against human HT-29 cells assessed as reduction in cell viability after 24 hrs by MTT assay; type: functional, cell-based; settings: HT-29, 24 h; summary of the method: as §1
[2] = Cytotoxicity against human HT1080 cells assessed as reduction in cell viability after 24 hrs by MTT assay; type: functional, cell-based; settings: HT-1080, 24 h; summary of the method: as §1
MCF7 [3] = experiment: Ratio of doxorubicin IC50 to compound IC50 for human MCF7 cells assessed as reduction in cell viability after 24 hrs by MTT assay; type: functional

Structure (SMILES)	IC50 (MCF7 [1]) [µM]	IC50 (A549) [µM]	IC50 (HT-29) [µM]	IC50 [2] [µM]	Ratio IC50 (MCF7 [3])
c1ccc(CNC(c2ccc[nH]2)c2nnc(-c3ccccc3)o2)cc1 (stereo not drawn)	216	187	198	231	–
Clc1cccc(-c2nnc(C(NCc3ccccc3)c3ccc[nH]3)o2)c1 (stereo not drawn)	56.7	62.2	48.3	41.1	–
Clc1ccc(-c2nnc(C(NCc3ccccc3)c3ccc[nH]3)o2)cc1 (stereo not drawn)	46.2	73.8	54.5	41	–
Clc1ccc(-c2nnc(C(NCc3ccccc3)c3ccc[nH]3)o2)cc1Cl (stereo not drawn)	13.9	25.5	41.7	15.2	–
Fc1cc(-c2nnc(C(NCc3ccccc3)c3ccc[nH]3)o2)c(Cl)cc1Cl (stereo not drawn)	21.7	27.5	20	25.6	–
Brc1ccc(-c2nnc(C(NCc3ccccc3)c3ccc[nH]3)o2)cc1 (stereo not drawn)	96.6	87.2	58.3	70.6	–
Cc1ccc(-c2nnc(C(NCc3ccccc3)c3ccc[nH]3)o2)cc1 (stereo not drawn)	1120	744	249	909	–
Cc1cccc(-c2nnc(C(NCc3ccccc3)c3ccc[nH]3)o2)c1 (stereo not drawn)	480	430	202	311	–
COc1ccc(-c2nnc(C(NCc3ccccc3)c3ccc[nH]3)o2)cc1 (stereo not drawn)	460	326	344	170	–
COc1ccc(-c2nnc(C(NCc3ccccc3)c3ccc[nH]3)o2)c(OC)c1 (stereo not drawn)	471	296	392	418	–
COc1ccccc1CNC(c1ccc[nH]1)c1nnc(-c2ccccc2)o1 (stereo not drawn)	441	362	392	278	–
COc1ccc(CNC(c2ccc[nH]2)c2nnc(-c3ccccc3)o2)cc1 (stereo not drawn)	142	278	286	175	–
COc1ccc(CNC(c2ccc[nH]2)c2nnc(-c3cccc(Cl)c3)o2)cc1 (stereo not drawn)	41.7	77.5	95.6	84.6	–
Cc1ccc(CNC(c2ccc[nH]2)c2nnc(-c3ccc(Br)cc3)o2)cc1 (stereo not drawn)	4.3	53.9	49.5	51.9	4
COc1ccc(-c2nnc(C(NCc3ccc(F)cc3)c3ccc[nH]3)o2)cc1 (stereo not drawn)	28.9	52.8	39.4	14.7	–
Clc1cccc(-c2nnc(C(NCc3ccc(Cl)c(Cl)c3)c3ccc[nH]3)o2)c1 (stereo not drawn)	19	13.3	18	25.1	–
Clc1ccc(CNC(c2ccc[nH]2)c2nnc(-c3ccc(Br)cc3)o2)cc1Cl (stereo not drawn)	31	17.3	20	45.3	–
COc1cccc2c1C(=O)c1c(O)c3c(c(O)c1C2=O)C[C@@](O)(C(=O)CO)C[C@@H]3O[C@H]1C[C@H](N)[C@H](O)[C@H](C)O1 [DOXORUBICIN]	16.9	13.6	16	15.4	–
